Source: ChEMBL document CHEMBL1142086, “Flavonoid dimers as bivalent modulators for pentamidine and sodium stiboglucanate resistance in leishmania” (Antimicrob Agents Chemother, 2007)
Calls of active or inactive are those of the source. Unless noted, the calls are words filed in the database; no cut-off is given here.

Legend:
[1] = test system: Leishmania donovani; assay: Cytotoxicity against SSG-resistant Leishmania donovani Ld39 by MTS assay; type: organism-based
How it was run: (§1)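 Promastigotes in Schneider's Drosophila medium (pH 6.9) with 10% heat-inactivated FCS, 4 mM glutamine and gentamicin at 27°C. Seeded at 10^5 cells/well, exposed to a range of modulator concentrations (up to 200 μM) for 72 h at 27°C. MTS/PMS added, 4 h colour development, OD 490 nm. Survival expressed relative to untreated wells; ≥2 independent experiments in triplicate.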

[2] = test system: Leishmania donovani; assay: Cytotoxicity against wild-type Leishmania donovani LdAG83 by MTS assay; type: organism-based; details: AG83; how it was run: as §1
[3] = test system: Leishmania enriettii; assay: Cytotoxicity against pentamidine-resistant Leishmania enriettii LePentR50 by MTS assay; type: organism-based; how it was run: as §1
[4] = Toxicity against pentamidine-resistance Leishmania enriettii LePentR50 upto 6 uM
[5] = Resistance reversal as >50% reduction in pentamidine IC50 in wild-type Leishmania enriettii by MTS assay; type: functional
How it was run: (§2)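 L. enriettii promastigotes are wild type, LeMDR1−/− (no drug in culture) or LeV160 (maintained in 160 μg/ml vinblastine). Seeded at 10^5 cells/well with graded pentamidine plus 6 μM modulator for 72 h at 27°C. MTS read-out at 490 nm gives the pentamidine IC50. Three independent experiments in triplicate.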

[6] = Resistance reversal as >50% reduction in pentamidine IC50 in drug-resistant Leishmania enriettii LePentR50 by MTS assay; type: functional
How it was run: (§3)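 Promastigotes seeded at 10^5 cells/well and incubated 72 h at 27°C with serial concentrations of SSG (L. donovani) or pentamidine (L. enriettii LePentR50), each with 6 μM modulator or DMSO solvent control. Survival read by MTS/PMS at 490 nm after 4 h. […] Triplicates per concentration.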

[7] = Effect on modulating drug-resistance of wild type SSG-sensitive Leishmania donovani LdAG83 promastigotes assessed as reversal of resistance at 6 uM after 72 hrs by MTS; type: functional
How it was run: (§4)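 Ld39 or LdAG83 promastigotes seeded at 10^5 cells/well with serial SSG dilutions plus modulator (0, 1, 2, 4, 6 μM) for 72 h at 27°C. SSG concentrations differ between the two strains. Percentage survivors by MTS. Triplicate points, three separate experiments.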

[8] = test system: Leishmania donovani; assay: Cytotoxicity against wild-type Leishmania donovani at 60 uM after 3 hrs; type: organism-based; details: in vitro
[9] = test system: Leishmania enriettii; assay: Increase of pentamidine accumulation in drug-resistant Leishmania enriettii LePentR50 promastigotes at 60 uM after 3 hrs; type: functional, organism-based
How it was run: (§5)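 4-day-old LePentR50 promastigotes (2 × 10^8 cells/ml, 1 ml) incubated with 0.84 mM pentamidine plus modulator (0, 15, 30, 60 μM) for 3 h at 27°C in the dark. Cells washed with cold PBS and lysed in 75% acetonitrile by freeze-thaw. Pentamidine quantified by ion-pair C18 HPLC at 265 nm against a standard curve and expressed per mg protein. Triplicates, repeated twice.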

[10] = test system: Leishmania enriettii; assay: Increase of pentamidine accumulation in drug-resistant Leishmania enriettii LePentR50 promastigotes at 30 uM after 3 hrs; type: functional, organism-based; how it was run: as §5
[11] = test system: Leishmania donovani; assay: Increase of SSG accumulation in drug-resistant Leishmania donovani Ld39 at 60 uM relative to LdAG83 cells; type: functional, organism-based
How it was run: (§6)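 Axenic amastigotes made by shifting 4-day promastigotes into supplemented M199 at 37°C for 24 h. 1 ml (2 × 10^8 cells/ml) incubated with 0.05 mM SSG plus modulator (0, 30, 60 μM) for 3 h at 37°C. After PBS washes, cells digested in nitric acid. Total Sb measured by ICP-MS (m/z 121/123, In internal standard), in nmol/mg protein. Expressed as % of LdAG83; triplicates, two experiments.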

[12] = test system: Leishmania enriettii; assay: Cytotoxicity against drug-resistant Leishmania enriettii LePentR50 at 60 uM after 3 hrs; type: organism-based; details: in vitro
[13] = Effect on modulating SSG-resistance of Leishmania donovani Ld39 promastigotes assessed as reversal of resistance at 6 uM after 72 hrs by MTS; type: functional; how it was run: as §4
[14] = test system: Leishmania donovani; assay: Increase of SSG accumulation in drug-resistant Leishmania donovani Ld2001 at 30 uM relative to LdAG83 cells; type: functional, organism-based; how it was run: as §6
[15] = Effect on modulating pentamidine-resistance of Leishmania enriettii LePentR50 assessed as decrease in survival after 72 hrs by MTS; type: functional
How it was run: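 LePentR50 promastigotes seeded at 10^5 cells/well, exposed 72 h at 27°C to graded modulator alone or with 60 μg/ml pentamidine. MTS survival as percentage of untreated. […] Triplicates, three repeats.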

[16] = Resistance reversal as >50% reduction in SSG IC50 in wild-type Leishmania donovani LdAG83 by MTS assay; type: functional; how it was run: as §3
[17] = test system: Leishmania enriettii; assay: Increase of pentamidine accumulation in drug-resistant Leishmania enriettii LePentR50 promastigotes at 15 uM after 3 hrs; type: functional, organism-based; how it was run: as §5
[18] = Resistance reversal as >50% reduction in SSG IC50 in drug-resistant Leishmania donovani Ld2001 by MTS assay; type: functional; how it was run: as §3
[19] = test system: Leishmania donovani; assay: Increase of SSG accumulation in drug-resistant Leishmania donovani Ld2001 at 60 uM relative to LdAG83 cells; type: functional, organism-based; how it was run: as §6
[20] = Resistance reversal as >50% reduction in pentamidine IC50 in Leishmania enriettii LeV160 overexpressing LeMDR1 by MTS assay; type: functional; how it was run: as §2
[21] = Resistance reversal as >50% reduction in SSG IC50 in drug-resistant Leishmania donovani Ld39 by MTS assay; type: functional; how it was run: as §3
[22] = test system: Leishmania donovani; assay: Increase of SSG accumulation in drug-resistant Leishmania donovani Ld39 at 30 uM relative to LdAG83 cells; type: functional, organism-based; how it was run: as §6
[23] = Resistance reversal as >50% reduction in pentamidine IC50 in Leishmania enriettii LeMDR1-/- by MTS assay; type: functional; how it was run: as §2

O=c1cc(-c2ccc(OCCOCCOCCOCCOCCOCCOCCOCCOCCOCCOCCOCCOCCOc3ccc(-c4cc(=O)c5c(O)cc(O)cc5o4)cc3)cc2)oc2cc(O)cc(O)c12
IC50 [1]: 60 µM
IC50 [2]: 50 µM

O=c1cc(-c2ccc(OCCOCCOCCOCCOCCOCCOc3ccc(-c4cc(=O)c5c(O)cc(O)cc5o4)cc3)cc2)oc2cc(O)cc(O)c12
IC50 [1]: 13 µM
IC50 [2]: 11 µM
IC50 [3]: 40 µM

O=c1cc(-c2ccc(OCCOCCOCCO)cc2)oc2cc(O)cc(O)c12
IC50 [1]: > 200 µM
IC50 [2]: > 200 µM
IC50 [3]: > 200 µM

O=c1cc(-c2ccc(OCCOCCOCCOCCOCCOCCOCCOCCOc3ccc(-c4cc(=O)c5c(O)cc(O)cc5o4)cc3)cc2)oc2cc(O)cc(O)c12
IC50 [1]: 14 µM
IC50 [2]: 12 µM

O=c1cc(-c2ccc(O)cc2)oc2cc(O)cc(O)c12 [APIGENIN]
IC50 [1]: 43 µM
IC50 [2]: 32 µM
IC50 [3]: 55 µM

O=c1cc(-c2ccc(OCCOCCOCCOCCOc3ccc(-c4cc(=O)c5c(O)cc(O)cc5o4)cc3)cc2)oc2cc(O)cc(O)c12
Toxicity [4]: Not Toxic
Resistance reversal [5]: Active
Resistance reversal [6]: Active
Resistance reversal [7]: inactive
Activity [8]: Not Active
Drug uptake [9]: 26.6 µM
Drug uptake [10]: 4.69 µM
Drug uptake [11]: 90%
Activity [12]: Not Active
Resistance reversal [13]: Dose-dependent effect
Drug uptake [14]: 83%
EC50 [15]: 940 nM
IC50 [1]: 10 µM
Resistance reversal [16]: inactive
Drug uptake [17]: 2.95 µM
IC50 [2]: 7 µM
IC50 [3]: > 200 µM
Resistance reversal [18]: Active
Drug uptake [19]: 69%
Resistance reversal [20]: Active
Resistance reversal [21]: Active
Drug uptake [22]: 74%
Resistance reversal [23]: Active

O=c1cc(-c2ccc(OCCOCCOCCOCCOCCOCCOCCOCCOCCOCCOc3ccc(-c4cc(=O)c5c(O)cc(O)cc5o4)cc3)cc2)oc2cc(O)cc(O)c12
IC50 [1]: > 200 µM
IC50 [2]: > 200 µM

O=c1cc(-c2ccc(OCCOCCOCCOCCOCCOc3ccc(-c4cc(=O)c5c(O)cc(O)cc5o4)cc3)cc2)oc2cc(O)cc(O)c12
IC50 [1]: 42 µM
IC50 [2]: 30 µM
IC50 [3]: 70 µM

O=c1cc(-c2ccc(OCCOCCOCCOc3ccc(-c4cc(=O)c5c(O)cc(O)cc5o4)cc3)cc2)oc2cc(O)cc(O)c12
Resistance reversal [6]: Active
Resistance reversal [13]: Dose-dependent effect
EC50 [15]: 1850 nM
IC50 [1]: 11 µM
Resistance reversal [16]: inactive
IC50 [2]: 8 µM
Resistance reversal [18]: Active
Resistance reversal [20]: Active
Resistance reversal [21]: Active
Resistance reversal [23]: Active

O=c1cc(-c2ccc(OCCOc3ccc(-c4cc(=O)c5c(O)cc(O)cc5o4)cc3)cc2)oc2cc(O)cc(O)c12
IC50 [2]: 95 µM

O=c1cc(-c2ccc(OCCOCCOCCOCCOCCOCCOCCOCCOCCOc3ccc(-c4cc(=O)c5c(O)cc(O)cc5o4)cc3)cc2)oc2cc(O)cc(O)c12
IC50 [1]: 14 µM
IC50 [2]: 10 µM
